Screening results: PubChem, several laboratories
NR2E3 ag-1 = activates human NR2E3 receptor; Q9Y5X4; CHO-S Gal4-NCOR/VP16-NR2E3 two-hybrid, luciferase; inhibition of corepressor binding, % at 3.98 µM; 360,000 tested, 0.35% active; AID 602229;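 active = inhibition above the mean of all tested compounds plus 3 SD, cut at about 70% in these data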;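 note: 0% = DMSO with NR2E3 transfected cells and 100% = cells lacking NR2E3 construct; higher means lower luciferase signal from less NR2E3 corepressor binding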
Target sequence (Q9Y5X4 whole entry, looked up, the tested form may be a part): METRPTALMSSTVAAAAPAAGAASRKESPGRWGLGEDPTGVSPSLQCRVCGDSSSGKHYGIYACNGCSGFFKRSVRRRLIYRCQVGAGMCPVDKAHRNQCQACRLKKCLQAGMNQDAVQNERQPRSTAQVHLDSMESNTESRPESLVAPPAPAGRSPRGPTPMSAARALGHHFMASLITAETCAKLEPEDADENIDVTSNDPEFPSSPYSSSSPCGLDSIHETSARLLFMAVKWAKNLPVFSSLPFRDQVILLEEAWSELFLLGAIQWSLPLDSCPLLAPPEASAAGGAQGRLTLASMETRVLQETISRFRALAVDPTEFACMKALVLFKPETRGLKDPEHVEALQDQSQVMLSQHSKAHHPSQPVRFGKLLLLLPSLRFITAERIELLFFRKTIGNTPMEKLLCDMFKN
NR2E3 ag-2 = activates human photoreceptor nuclear receptor NR2E3; GST-NR2E3/biotin-RetCOR TR-FRET, 1536-well; inhibition of corepressor binding, % at 4.78 µM; 320,000 tested, 0.12% active;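 active = percent inhibition above the cutoff of mean plus 3 SD of all tested compounds, set per screening campaign, cut at about 20% in these data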;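 note: 0% = DMSO wells and 100% = biotin wells as full block of FRET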
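Material: NR2E3–RetCOR corepressor complex / Amount: 1.35 nM GST-NR2E3 / Medium: Tris pH 7.5 / Compound: single nominal compound dose of 4.8 µM / Incubation: 5 h at 4 °C / Technique: TR-FRET, Eu(K)-anti-GST donor, streptavidin-D2 acceptor, ex 340, em 617/671 nm / Read-out basis: percent loss of FRET ratio relative to control wells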
PG9 binder = PG9 antibody binding by small molecule; TR-FRET gp120-PG9 antibody binding; inhibition, % at 6.7 µM; 360,000 tested, 0.43% active; AID 624416; in the data active = inhibition above about 8.5%
SKN-1 block = inhibitors of C. elegans SKN-1. C. elegans VP596 Pgst-4::GFP/RFP ratio, acrylamide-induced, 24 h. inhibition, % at 21.8 µM. 360,000 tested, 0.49% active;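 active = interference check ratio from 0.5 to 1.5 plus GFP to RFP signal ratio inhibition reaching or exceeding a fixed threshold, cut at about 30% in these data, passing the limit was not always enough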
MT1-MMP act inh = MT1-MMP (human) activation inhibition | P50281 | HT1080 RFP-PRO-GFP cells, GFP/RFP ratio fluorescence, overnight; percent of plate control window, DMSO zero | GFP/RFP ratio change, % at 20 µM | 360,000 tested, 0.061% active;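 active = GFP/RFP ratio change of at least 30% with cell ATP level not reduced by more than half and red fluorescence within 50% of control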
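Material: RFP-PRO-GFP reporter HT1080 cells. Dosing: single-point 20 µM compound, 1% DMSO. Controls: DMSO and RFP-L50D-GFP cell wells. Timing: cells overnight before dosing, compound overnight, 37 °C, 5% CO2. Measure: GFP/RFP fluorescence ratio.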
Rev-erbA mod = modulators of human Rev-erb alpha DNA binding; 370,000 tested, 0.79% active; Rev-erbα–FITC-DNA binding, fluorescence polarization, 90 min; P20393; activity, % at 10 µM;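 active = activity above about 14%, limit read from the data; passing the limit was not always enough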;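 note: 0% = DMSO wells with 35 nM protein and 100% = DMSO wells with 750 nM protein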
NR2E3 ag confirm = NR2E3 agonism confirmed in two-hybrid assay; shares compounds with NR2E3 ag-1; CHO-S mammalian two-hybrid NR2E3-NCOR, luciferase luminescence; inhibition, % at 3.98 µM; 2,300 tested, 51% active;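 active = average inhibition above a cutoff equal to the mean inhibition of all tested compounds plus one SD, cut at about 70% in these data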;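 note: 0% = DMSO in NR2E3 cells and 100% = DMSO in cells lacking NR2E3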
GAL4-VP16 luc = GAL4-VP16 reporter inhibition in NR2E3 agonist counterscreen. 2,300 tested, 29% active. CHO-S GAL4-VP16 luciferase reporter, luminescence. AID 624379. shares compounds with NR2E3 ag-1. inhibition, % at 3.98 µM;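 active = mean inhibition above a cutoff equal to the average over all tested compounds plus one standard deviation, cut at about 70% in these data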;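 note: luciferase from a UAS reporter driven by GAL4-VP16 transactivation; 0% = DMSO with VP16-transfected cells and 100% = DMSO with cells lacking VP16; higher means less reporter light so more repression of VP16 activity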
Active calls of the source: *. Compounds with a hit are over-represented: about 1.9% of the library has one in this group of screens.

For C=CCn1c(C)cc(C(=O)CSc2nc3ccccc3[nH]2)c1C the results were NR2E3 ag-1 64, NR2E3 ag-2 -2, PG9 binder 4, SKN-1 block 11, MT1-MMP act inh 1, Rev-erbA mod -7, NR2E3 ag confirm 33 and GAL4-VP16 luc -36.
For CC(=O)OCC(=O)[C@@]1(O)CCC2C3CCC4=CC(=O)C=CC4(C)C3[C@@H](O)C[C@@]21C (stereo not given in full) the results were Rev-erbA mod -9.
O=C1c2ccccc2C(=O)c2c1oc(C(F)(F)F)c2C(=O)c1ccccc1 was read as NR2E3 ag-1 112*, NR2E3 ag-2 4, PG9 binder 0, SKN-1 block 24, MT1-MMP act inh -3, Rev-erbA mod 0, NR2E3 ag confirm 98* and GAL4-VP16 luc 87*.
For CCCn1c(CNc2ccc(Br)cc2)nc2ccccc21 the results were NR2E3 ag-1 54, NR2E3 ag-2 -1, PG9 binder -3, SKN-1 block 4, MT1-MMP act inh -3, Rev-erbA mod -5, NR2E3 ag confirm 27 and GAL4-VP16 luc 22.
For N#CCc1ccc(NS(=O)(=O)c2ccc(C3CCCCC3)cc2)cc1 the results were NR2E3 ag-1 76*, NR2E3 ag-2 5, PG9 binder -4, SKN-1 block 11, MT1-MMP act inh -4, Rev-erbA mod -4, NR2E3 ag confirm 92* and GAL4-VP16 luc 72*.
Screening C#CCNC(=O)C[C@H]1C[C@@]2(C(=O)OC)C(=C[C@H](C3CCCC3)O[C@@H]2C)N(Cc2ccccc2)C1=O returned PG9 binder 0 and Rev-erbA mod 0.
CC(C)N=C(N)N=C(N)Nc1ccc(Cl)cc1 was read as NR2E3 ag-1 89*, NR2E3 ag-2 3, PG9 binder -2, SKN-1 block 11, MT1-MMP act inh -6, Rev-erbA mod -5, NR2E3 ag confirm 88* and GAL4-VP16 luc 60.
`O=C(Cn1c(=O)oc2cc(S(=O)(=O)N3CCCC3)ccc21)Nc1ccccn1` gave NR2E3 ag-1 -9, PG9 binder 1, SKN-1 block -6, MT1-MMP act inh 2 and Rev-erbA mod -3.
Screening C=CCNc1nc(-c2c(C)nc3sccn23)cs1 returned NR2E3 ag-1 -10, NR2E3 ag-2 -3, PG9 binder -5, SKN-1 block 17, MT1-MMP act inh 3 and Rev-erbA mod -1.
`O=S(=O)(Nc1ccc2c(c1)OCCO2)c1ccc2oc3ccccc3c2c1` gave NR2E3 ag-1 81*, NR2E3 ag-2 0, PG9 binder 0, SKN-1 block 4, MT1-MMP act inh -4, Rev-erbA mod -3, NR2E3 ag confirm 84* and GAL4-VP16 luc 68.
`CSc1nc2ccc(S(=O)(=O)NC3CCCCC3)cc2s1` gave NR2E3 ag-1 50, NR2E3 ag-2 5, PG9 binder 1, SKN-1 block 5, MT1-MMP act inh -2, Rev-erbA mod 2, NR2E3 ag confirm 21 and GAL4-VP16 luc 30.
C[C@H](Cc1cc2c(c(C(N)=O)c1)N(CCCO)CC2)NCCOc1ccccc1OCC(F)(F)F was read as Rev-erbA mod -7.
Screening OC[C@@H]1CN(Cc2ccc(-c3ccccc3)cc2)C[C@H](n2cnc3c(NC4CCC4)ncnc32)O1 returned NR2E3 ag-1 80*, PG9 binder -2, SKN-1 block -4, MT1-MMP act inh 8, Rev-erbA mod -2, NR2E3 ag confirm 91* and GAL4-VP16 luc 79*.
For Cc1cc(NC(=O)Cc2ccccc2)c2ccccc2n1 the results were NR2E3 ag-1 64, NR2E3 ag-2 0, PG9 binder -1, SKN-1 block 4, MT1-MMP act inh -2, Rev-erbA mod 5, NR2E3 ag confirm 87* and GAL4-VP16 luc 69.
For CC(=O)N1CC(C)Sc2ccc(S(=O)(=O)NCCc3ccc(C)cc3)cc21 (stereo not given) the results were NR2E3 ag-1 80*, NR2E3 ag-2 3, PG9 binder 3, SKN-1 block 3, MT1-MMP act inh 3, Rev-erbA mod -2, NR2E3 ag confirm 74* and GAL4-VP16 luc 68.
`C[Si](C)(C)O[Si](C)(C)O[Si](C)(C)C` gave Rev-erbA mod -4.
CC(=NNC(=S)N1CCCCC1)c1ccccn1 was read as NR2E3 ag-1 85*, PG9 binder -1, SKN-1 block -4, MT1-MMP act inh -4, Rev-erbA mod 5, NR2E3 ag confirm 58 and GAL4-VP16 luc 32.
O=C(C1CC1)N1CCc2cc(Br)cc(S(=O)(=O)N3CCN(c4ccccn4)CC3)c21 was read as NR2E3 ag-1 87*, NR2E3 ag-2 1, PG9 binder -1, SKN-1 block 2, MT1-MMP act inh -6, Rev-erbA mod -9, NR2E3 ag confirm 90* and GAL4-VP16 luc 2.
Screening Cc1ccc(OCCN2CCN(c3ncnc4sc(C)c(C)c34)CC2)cc1 returned NR2E3 ag-1 92*, NR2E3 ag-2 2, PG9 binder 2, SKN-1 block -3, MT1-MMP act inh 7, Rev-erbA mod 5, NR2E3 ag confirm 98* and GAL4-VP16 luc 93*.
Screening CC(=O)c1c(O)cc(O)c(C(C)=O)c1O returned NR2E3 ag-1 80*, NR2E3 ag-2 3, SKN-1 block 11, MT1-MMP act inh -1, NR2E3 ag confirm 85* and GAL4-VP16 luc 34.
`Cc1ccc(NC(=O)C2CCN(S(=O)(=O)c3ccc(N4CCCC4=O)cc3)CC2)cc1Cl` gave NR2E3 ag-1 107*, NR2E3 ag-2 -4, PG9 binder 0, SKN-1 block 5, MT1-MMP act inh 2, Rev-erbA mod 0, NR2E3 ag confirm 99* and GAL4-VP16 luc 91*.
`CC(=O)Nc1ccc(NC(=O)CSc2ccc(-c3ccc4c(c3)OCO4)nn2)cc1` gave NR2E3 ag-1 12, NR2E3 ag-2 4, PG9 binder -3, SKN-1 block 15, MT1-MMP act inh -2 and Rev-erbA mod 6.
Cc1ccc(S(=O)(=O)N2[C@@H](c3ccc(Br)cc3)C(C(=O)O)=CC[C@H]2c2ccc(C(C)C)cc2)cc1 was read as NR2E3 ag-1 -11, PG9 binder 1, SKN-1 block -6, MT1-MMP act inh 2 and Rev-erbA mod 1.
For O=c1[nH]sc2ccccc12 the results were NR2E3 ag-1 75*, PG9 binder -2, SKN-1 block 11, MT1-MMP act inh 4, Rev-erbA mod 5, NR2E3 ag confirm 4 and GAL4-VP16 luc 3.
`CSc1ccc(C(=O)C2CCCN(C(=O)CCn3cncn3)C2)cc1` (stereo not given) gave NR2E3 ag-1 6, NR2E3 ag-2 0, PG9 binder -1, SKN-1 block 1, MT1-MMP act inh -3 and Rev-erbA mod 0.
For Cn1c(N)c(C(=O)CSc2nc3ccccc3c(=O)n2Cc2ccccc2)c(=O)n(C)c1=O the results were NR2E3 ag-1 -14, NR2E3 ag-2 -1, PG9 binder 0, SKN-1 block -16, MT1-MMP act inh 2 and Rev-erbA mod 13.
